Data reported in BindingDB's records for doi:10.1021/jm980408v (University of Kuopio, 1999).

Biological target: Histamine H3 receptor (Rattus norvegicus, UniProt Q9QYN8)
Experiment: Affinity for histamine H3 receptor in rat cerebral cortex.
Procedure, shortened: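 Affinity for the H3 receptor measured in an in vitro binding assay by displacement of the radioligand [3H]R-(α)-methylhistamine.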

Chain of Histamine H3 receptor (Q9QYN8 whole entry): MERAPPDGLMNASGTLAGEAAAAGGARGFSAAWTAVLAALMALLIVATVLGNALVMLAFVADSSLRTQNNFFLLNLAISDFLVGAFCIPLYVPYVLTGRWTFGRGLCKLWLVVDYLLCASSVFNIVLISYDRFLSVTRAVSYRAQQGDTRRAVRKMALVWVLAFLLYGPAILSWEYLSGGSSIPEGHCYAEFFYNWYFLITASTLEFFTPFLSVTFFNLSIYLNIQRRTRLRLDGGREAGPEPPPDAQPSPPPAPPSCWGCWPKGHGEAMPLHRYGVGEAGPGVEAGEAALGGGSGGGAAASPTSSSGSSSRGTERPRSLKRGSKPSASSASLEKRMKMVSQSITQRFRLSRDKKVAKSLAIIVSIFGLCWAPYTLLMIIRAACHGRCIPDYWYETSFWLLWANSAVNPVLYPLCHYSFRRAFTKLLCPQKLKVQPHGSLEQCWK

| Compound | Ki |
| --- | --- |
| N[C@@H](COCc1ccc(Br)cc1)Cc1c[nH]cn1 | 199 nM |
| c1ccc(COCCCc2c[nH]cn2)cc1 [proxifan] | 3.16 nM |
| N[C@H](COCc1ccccc1)Cc1c[nH]cn1 | 50.1 nM |
| N[C@H](COCC1CCCCC1)Cc1c[nH]cn1 | 12.6 nM |
| N[C@@H](COCC1CCCCC1)Cc1c[nH]cn1 | 158 nM |
| N[C@H](COCc1ccc(I)cc1)Cc1c[nH]cn1 | 251 nM |
| Ic1ccc(COCCCc2c[nH]cn2)cc1 [Iodoproxyfan] | 0.126 nM |
| N[C@@H](COCc1ccc(I)cc1)Cc1c[nH]cn1 | 199 nM |
| N[C@H](COCc1ccc(Br)cc1)Cc1c[nH]cn1 | 79.4 nM |

Now from value to compound:

| Ki | Compound |
| --- | --- |
| 1250 nM | COC[C@@H](N)Cc1c[nH]cn1 |
| 251 nM | N[C@H](CO)Cc1c[nH]cn1 [HISTIDINOL] |
| 316 nM | N[C@@H](COCc1ccccc1)Cc1c[nH]cn1 |
| 1250 nM | N[C@@H](CO)Cc1c[nH]cn1 |
